Test results taken from ChEMBL document CHEMBL1158465, “Novel small molecule bradykinin B2 receptor antagonists” (J Med Chem, 2009).

What was measured:
B2 bradykinin receptor [1] = molecular target: T1, B2 bradykinin receptor (Cavia porcellus, UniProt O70526); experiment: Displacement of [3H]bradykinin from guinea pig B2 receptor
T1 sequence (O70526 whole entry): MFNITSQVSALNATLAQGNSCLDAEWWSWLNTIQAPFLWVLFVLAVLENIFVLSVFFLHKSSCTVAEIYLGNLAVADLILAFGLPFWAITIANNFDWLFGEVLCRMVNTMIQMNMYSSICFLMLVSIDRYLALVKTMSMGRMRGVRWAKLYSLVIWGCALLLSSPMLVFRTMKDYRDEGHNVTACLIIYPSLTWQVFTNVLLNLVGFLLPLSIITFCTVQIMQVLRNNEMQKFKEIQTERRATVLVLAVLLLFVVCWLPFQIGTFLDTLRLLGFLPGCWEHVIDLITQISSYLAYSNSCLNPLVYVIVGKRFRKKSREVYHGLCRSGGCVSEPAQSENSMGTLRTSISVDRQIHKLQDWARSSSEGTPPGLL

B2 bradykinin receptor [2] = molecular target: T2, B2 bradykinin receptor (Homo sapiens, UniProt P30411); experiment: Displacement of [3H]bradykinin from human recombinant B2 receptor expressed in HEK293 cells; format: cell-based
T2 sequence (P30411 whole entry): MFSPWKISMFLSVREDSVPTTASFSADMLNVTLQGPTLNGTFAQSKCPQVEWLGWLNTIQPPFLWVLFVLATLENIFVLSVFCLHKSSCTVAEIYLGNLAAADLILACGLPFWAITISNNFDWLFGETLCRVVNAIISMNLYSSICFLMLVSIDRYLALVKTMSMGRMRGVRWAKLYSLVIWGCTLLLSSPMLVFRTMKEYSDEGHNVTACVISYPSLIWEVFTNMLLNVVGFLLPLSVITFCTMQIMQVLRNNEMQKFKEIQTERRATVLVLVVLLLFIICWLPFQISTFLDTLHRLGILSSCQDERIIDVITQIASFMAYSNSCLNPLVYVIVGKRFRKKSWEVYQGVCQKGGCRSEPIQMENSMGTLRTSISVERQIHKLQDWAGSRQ

B2 bradykinin receptor [3] = molecular target: T2, B2 bradykinin receptor; experiment: Antagonist activity at B2 receptor in human HF15 cells assessed as inhibition of bradykinin-induced calcium mobilization; format: functional, cell-based
Cytochrome P450 3A4 = Cytochrome P450 3A4 (Homo sapiens, UniProt P08684); experiment: Inhibition of human CYP3A4 by microtiter plate assay; format: ADME
[4] = Metabolic stability in human liver microsomes at 1 uM by HPLC; format: ADME, Microsome; conditions: read-out: Stability
Summary of the method: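 Test compound was incubated with liver microsomes for 30 min. Stability is expressed as the percentage of parent compound remaining at the end of incubation.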

Cytochrome P450 2C19 = Cytochrome P450 2C19 (Homo sapiens, UniProt P33261); experiment: Inhibition of human CYP2C19 by microtiter plate assay; format: ADME
B2 bradykinin receptor [5] = molecular target: T2, B2 bradykinin receptor; experiment: Displacement of [3H]bradykinin from wild-type B2 receptor
Summary of the method: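 Specific binding of [³H]-BK to recombinant human B₂ receptor expressed in HEK293 cells. Displacement by test compound is reported as IC₅₀. Values are the numerical average of at least two experiments.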

[6] = Displacement of [3H]bradykinin from B2 receptor N107A mutant
[7] = Aqueous solubility of the compound; format: physicochemical; conditions: aqueous solution

Cytochrome P450 2C19, sequence (P33261 whole entry): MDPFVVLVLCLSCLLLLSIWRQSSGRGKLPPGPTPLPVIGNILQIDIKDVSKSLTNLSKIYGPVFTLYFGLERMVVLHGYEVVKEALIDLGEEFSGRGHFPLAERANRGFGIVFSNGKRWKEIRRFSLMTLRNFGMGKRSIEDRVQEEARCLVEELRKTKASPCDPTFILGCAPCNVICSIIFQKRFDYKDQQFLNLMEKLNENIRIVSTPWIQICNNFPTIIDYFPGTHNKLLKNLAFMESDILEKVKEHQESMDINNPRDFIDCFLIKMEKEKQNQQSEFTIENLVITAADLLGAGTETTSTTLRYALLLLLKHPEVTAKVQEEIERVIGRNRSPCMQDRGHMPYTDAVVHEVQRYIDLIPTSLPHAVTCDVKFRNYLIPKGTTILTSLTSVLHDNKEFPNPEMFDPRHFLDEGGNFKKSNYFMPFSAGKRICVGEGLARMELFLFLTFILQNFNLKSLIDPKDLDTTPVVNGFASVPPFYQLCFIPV
Cytochrome P450 3A4, sequence (P08684 whole entry): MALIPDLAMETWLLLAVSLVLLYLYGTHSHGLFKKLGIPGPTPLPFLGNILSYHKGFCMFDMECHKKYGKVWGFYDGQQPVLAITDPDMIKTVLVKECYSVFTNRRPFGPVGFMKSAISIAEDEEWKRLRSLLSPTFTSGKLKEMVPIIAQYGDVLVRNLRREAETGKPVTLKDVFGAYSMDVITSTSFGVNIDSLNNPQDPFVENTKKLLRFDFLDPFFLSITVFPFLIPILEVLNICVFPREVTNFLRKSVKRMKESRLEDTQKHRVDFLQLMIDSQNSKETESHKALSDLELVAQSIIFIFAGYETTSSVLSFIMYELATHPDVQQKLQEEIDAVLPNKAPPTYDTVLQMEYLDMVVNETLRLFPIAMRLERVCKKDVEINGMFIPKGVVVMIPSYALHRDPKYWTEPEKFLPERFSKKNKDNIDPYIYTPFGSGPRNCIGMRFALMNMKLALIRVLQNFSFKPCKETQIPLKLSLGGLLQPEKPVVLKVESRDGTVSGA

Compound | IC50 (B2 bradykinin receptor [2]) [nM] | IC50 (B2 bradykinin receptor [3]) [nM] | also measured
Cc1ccc2cccc(OCc3c(Cl)ccc(N(C)C(=O)CNC(=O)/C=C/c4ccc(C(F)(F)F)cc4)c3C#N)c2n1 | – | – | IC50 (B2 bradykinin receptor [1]): 0.3 nM
Cc1cc(-c2conc2C)c2cccc(OCc3c(Cl)cncc3Cl)c2n1 | 430 | 3800 | –
Cc1cc(C)c2cccc(OCc3c(Cl)ccc(S(=O)(=O)N4CCC[C@H]4C(=O)CCCNC(=O)c4ccc(C(=N)N)cc4)c3Cl)c2n1 | 0.67 | – | –
Cc1cc(-n2ccnc2C)c2cccc(OCc3c(Cl)cncc3Cl)c2n1 | 200 | 1300 | –
Cc1cc(-c2ncsc2Cl)c2cccc(OCc3c(C)ccnc3Cn3cccc(C(F)(F)F)c3=O)c2n1 | 10 | 1.3 | IC50 (Cytochrome P450 3A4): 300 nM; remaining at 1 µM [4]: 34%; IC50 (Cytochrome P450 2C19): 300 nM
Cc1cc(-c2csnc2C)c2cccc(OCc3c(Cl)cncc3Cl)c2n1 | 200 | 330 | –
Cc1cc(-c2cncs2)c2cccc(OCc3c(Cl)cncc3Cl)c2n1 | 135 | 420 | –
Cc1cc(-c2cscn2)c2cccc(OCc3c(Cl)cncc3Cl)c2n1 | 80 | 300 | –
Cc1cc(-c2ccnn2C)c2cccc(OCc3c(Cl)cncc3CNC(=O)C(C)C)c2n1 | 7.8 | 2.3 | –
Cc1cc(-c2ocnc2C)c2cccc(OCc3c(Cl)cncc3Cl)c2n1 | 6050 | > 5000 | –
Cc1cc(-c2cc[nH]n2)c2cccc(OCc3c(Cl)cncc3Cl)c2n1 | 310 | 350 | –
Cc1ccc2cccc(OCc3c(Cl)cncc3Cl)c2n1 | 5300 | – | –
Cc1cc(-c2ccnn2C)c2cccc(OCc3ccncc3Cl)c2n1 | 517 | 1600 | –
Cc1cc(-c2ccnn2C)c2cccc(OCc3c(Cl)cncc3Sc3nccs3)c2n1 | 50 | 29 | IC50 (B2 bradykinin receptor [5]): 470 nM; IC50 [6]: 2300 nM
Cc1cc(-c2ccnn2C)c2cccc(OCc3c(Cl)cncc3Sc3nccn3C)c2n1 | 18 | 43 | –
Cc1cc(-c2ccnn2C)c2cccc(OCc3c(Cl)cncc3COC(=O)N(C)C)c2n1 | 8.3 | 12 | –
Cc1ccc2cccc(OCc3c(Cl)cccc3Cl)c2n1 | – | – | solubility [7]: < 1 µM
Cc1cc(-c2ccnn2C)c2cccc(OCc3c(Cl)cncc3CNS(C)(=O)=O)c2n1 | 14 | 110 | –
Cc1cc(-c2ccnn2C)c2cccc(OCc3c(Cl)cncc3CCC(=O)N(C)C)c2n1 | 36 | 73 | –
CC(=O)NCc1cncc(Cl)c1COc1cccc2c(-c3ccnn3C)cc(C)nc12 | 12 | 24 | –
Cc1cc(-c2scnc2Cl)c2cccc(OCc3c(Cl)cncc3Cl)c2n1 | 980 | 2500 | –
Cc1cc(-c2ccnn2C)c2cccc(OCc3c(Cl)cncc3OCC(=O)N(C)C)c2n1 | 6.5 | 91 | –
Cc1cc(-n2ccnc2)c2cccc(OCc3c(Cl)cncc3Cl)c2n1 | 580 | 2500 | solubility [7]: > 50 µM
Cc1cc(-c2ccnn2C)c2cccc(OCc3c(Cl)cncc3Cn3cccc(C(F)(F)F)c3=O)c2n1 | 4 | 1.4 | –
Cc1cc(-c2ccnn2C)c2cccc(OCc3c(C)ccnc3CNC(=O)C(C)C)c2n1 | 5.4 | 3.8 | IC50 (Cytochrome P450 3A4): 3100 nM; remaining at 1 µM [4]: 13%; IC50 (Cytochrome P450 2C19): > 5000 nM
